The text below walks through data of ChEMBL document CHEMBL5335784, “Discovery of a novel 1,3,4-oxadiazol-2-one-based NLRP3 inhibitor as a pharmacological agent to mitigate cardiac and metabolic complications in an experimental model of diet-induced metaflammation” (Eur J Med Chem, 2023).

Each structure is given as a SMILES string. Active and inactive are the calls of the source. The calls are words filed in the database; no cut-off is given here.

For data set [1], the system named is Rattus norvegicus. Nature of the data set: Antiinflammatory activity against high fat diet fed-induced metaflammation Wistar rat model assessed as reduction in HFD-induced metabolic alterations by measuring increase in HDL cholesterol level in plasma at 20 mg/kg/day, ip administered for 4 weeks. It is filed as functional, organism-based. In outline:
(§1)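 Rats fed HFD or SD for 12 weeks, dosed 20 mg/kg/day i.p. in saline/2% DMSO/5% Cremophor-EL during the final 28 days. Serum obtained after sacrifice by centrifuging blood at 2000 x g, 10 min, 4 °C. Glucose read by glucometer; total, HDL and LDL cholesterol and triglycerides measured with commercial kits. n=6–7 per group.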

The test system of data set [2] is Rattus norvegicus. Nature of the data set: Cardioprotective activity against ischemia/reperfusion-induced myocardial injury and high diet fed obese Wistar rat model assessed as infarct size at 20 mg/kg/day, ip administered for 4 weeks followed by excised heart exposed to global ischemia for 30 mins and reperfusion for 120 mins and measured at the end of reperfusion by nitroblue tetrazolium staining based analysis (Rvb ~ 70+/-1%). It counts as functional. Particulars: 672 h. In outline: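 Hearts from HFD or SD rats (20 mg/kg/day i.p., last 28 days) Langendorff-perfused (KH buffer, 37 °C, 12 ml/min). After 40 min stabilization they underwent 30 min global ischemia and 120 min reperfusion. The LV was stained; unstained necrotic and stained viable tissue separated and weighed. Infarct size expressed as % of LV mass. n=6–7.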

The subject of data set [3] is Rattus norvegicus. Nature of the data set: Antiinflammatory activity against high fat diet fed-induced metaflammation Wistar rat model assessed as reduction in HFD-induced anthropometric alterations by measuring reduction in retroperitoneal fat deposition at 20 mg/kg/day, ip administered for 4 weeks. It is filed as functional, organism-based. In a few lines: (§2)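 Male Wistar rats on high-fat diet (60% kcal fat) or standard diet for 12 weeks; 20 mg/kg/day i.p. or vehicle (saline, 2% DMSO, 5% Cremophor-EL) over the last 28 days. Body weight recorded weekly. After sacrifice, abdominal, epididymal, retroperitoneal and perirenal fat, liver and heart excised and weighed. Cardiac somatic index = heart weight/body weight ×100. n=6–7 per group.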

In data set [4] the test system is Rattus norvegicus. Nature of the data set: Cardioprotective activity against ischemia/reperfusion-induced myocardial injury and high diet fed obese Wistar rat model assessed as decrease in LDH activity in coronary effluents at 20 mg/kg/day, ip administered for 4 weeks followed by excised heart exposed to global ischemia for 30 mins and reperfusion for 120 mins and measured during first 10 mins of reperfusion by spectrophotometric analysis. It is filed as functional, organism-based. In a few lines: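 HFD or SD rats, dosed 20 mg/kg/day i.p. for the final 28 days, anaesthetised with ethyl carbamate (2 g/kg i.p.). Hearts Langendorff-perfused with Krebs–Henseleit buffer (pH 7.4, 37 °C, 12 ml/min); 40 min stabilization, 30 min global no-flow ischemia, 120 min reperfusion. Coronary effluent collected on ice before ischemia and at 10, 20, 30 min reperfusion; LDH activity by McQueen method. n=6–7.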

For data set [5], the system named is Rattus norvegicus. Nature of the data set: Inhibition of ischemia/reperfusion-induced inflammation in ischemia/reperfusion-induced myocardial injury and standard diet fed Wistar rat model assessed as decrease in cardiac TNF-alpha level at 20 mg/kg/day, ip administered for 4 weeks followed by excised heart exposed to global ischemia for 30 mins and reperfusion for 120 mins by ELISA. It is filed as functional, organism-based. In a few lines: (§3)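 Male Wistar rats on standard or 60% kcal fat diet for 12 weeks; last 28 days i.p. 20 mg/kg/day in saline with 2% DMSO and 5% Cremophor-EL, or vehicle. Hearts perfused by Langendorff with KH buffer at 12 ml/min, 37°C, then 40 min stabilization, 30 min global no-flow ischemia and 120 min reperfusion. Cytokines measured in LV tissue; n=6–7 per group.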
For orientation: An ELISA detects its analyte on a solid surface through an enzyme-linked reagent.

Data set [6] in a line: Effect on IL-1 beta level in standard diet fed Wistar rat serum at 20 mg/kg/day, ip administered for 4 weeks by ELISA. It counts as toxicity, organism-based. Particulars: in vivo, 672 h. In a few lines:
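Male Wistar rats on HFD or SD for 12 weeks received 20 mg/kg/day i.p. (saline, 2% DMSO, 5% Cremophor-EL) or vehicle for the last 28 days. Circulating IL-1β, TNF-α, BNP and Gal-3 quantified by ELISA in blood collected after sacrifice. n=6–7 per group.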

In data set [7] the test system is Rattus norvegicus. Nature of the data set: Cardioprotective activity against high fat diet fed-induced metaflammation Wistar rat model assessed as reduction in myocardial damage by measuring reduction in plasma LDH level at 20 mg/kg/day, ip administered for 4 weeks. It counts as functional, organism-based.
In data set [8] the test system is Rattus norvegicus. Nature of the data set: Antiinflammatory activity against high fat diet fed-induced metaflammation Wistar rat model assessed as reduction in HFD-induced anthropometric alterations by measuring reduction in body weight gain at 20 mg/kg/day, ip administered for 4 weeks. It is filed as functional, organism-based. In a few lines:
as §2

Data set [9] concerns Rattus norvegicus. Put plainly: Antiinflammatory activity against high fat diet fed-induced metaflammation Wistar rat model assessed as reduction in HFD-induced anthropometric alterations by measuring reduction in epididymal fat deposition at 20 mg/kg/day, ip administered for 4 weeks. It counts as functional, organism-based. In outline: as §2
Data set [10] relates to Rattus norvegicus. Put plainly: Antiinflammatory activity against high fat diet fed-induced metaflammation Wistar rat model assessed as reduction in HFD-induced anthropometric alterations by measuring reduction in liver weight at 20 mg/kg/day, ip administered for 4 weeks. It counts as functional, organism-based. In a few lines: as §2
Data set [11] deals with Rattus norvegicus. Nature of the data set: Inhibition of ischemia/reperfusion-induced inflammation in ischemia/reperfusion-induced myocardial injury and high fat diet fed obese Wistar rat model assessed as decrease in cardiac TNF-alpha level at 20 mg/kg/day, ip administered for 4 weeks followed by excised heart exposed to global ischemia for 30 mins and reperfusion for 120 mins by ELISA. It counts as functional, organism-based. In a few lines:
as §3

Data set [12] can be described thus: Effect on glyco-metabolic profile in standard diet fed Wistar rat assessed as effect on triglyceride level in plasma at 20 mg/kg/day, ip administered for 4 weeks. It counts as toxicity, organism-based. Particulars: in vivo, 672 h. In outline:
as §1

The subject of data set [13] is Rattus norvegicus. Put plainly: Antiinflammatory activity against high fat diet fed-induced metaflammation Wistar rat model assessed as reduction in HFD-induced anthropometric alterations by measuring reduction in heart weight at 20 mg/kg/day, ip administered for 4 weeks. It counts as functional, organism-based. In a few lines:
as §2

Data set [14] has as its system Rattus norvegicus. Nature of the data set: Cardioprotective activity against myocardial ischemia/reperfusion injury-induced contractile impairment and standard diet fed Wistar rat model assessed as developed LVP recovery at 20 mg/kg/day, ip administered for 4 weeks followed by excised heart exposed to global ischemia for 30 mins and reperfusion for 120 mins and measured at the end of reperfusion (reference value: 43 +/-7 mmHg). It counts as functional.

A short description of data set [15]: Effect on LDH level in standard diet fed Wistar rat plasma at 20 mg/kg/day, ip administered for 4 weeks. It is filed as toxicity, organism-based. Particulars: in vivo, 672 h.
The nature of data set [16]: Stability of the compound in saline solution containing 2% DMSO and 5% Cremophor-EL measured at 25 degC for more than 7 days by RP-HPLC analysis. It counts as physicochemical. Particulars: buffer, 168 h; time 7 day. In outline: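 A 2 mg/mL solution in saline with 2% DMSO and 5% Cremophor-EL was kept at 4 °C or 25 °C for 7 days and analysed daily by RP-HPLC at 226/254 nm.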

Data set [17] has as its system Rattus norvegicus. Nature of the data set: Inhibition of ischemia/reperfusion-induced oxidative stress in ischemia/reperfusion-induced myocardial injury and standard diet fed Wistar rat model assessed as decrease in cardiac MDA level at 20 mg/kg/day, ip administered for 4 weeks followed by excised heart exposed to global ischemia for 30 mins and reperfusion for 120 mins by TBARS assay. It counts as functional, organism-based. In outline:
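Same rat diet, dosing and Langendorff ischemia/reperfusion protocol. LV homogenized 10% w/v in 0.9% KCl pH 7.4. Homogenate heated at 100 °C for 15 min with TCA and TBA plus butylated hydroxytoluene, centrifuged, and read at […]. MDA expressed as nmol/g heart tissue, compared with sham hearts perfused for 190 min.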

As for `CCOC(=O)Cn1nc(Cc2ccccc2Cl)oc1=O`, the result in the data set with Rattus norvegicus [1], in the data set on Rattus norvegicus [3], with Rattus norvegicus [4], with Rattus norvegicus [7], in the data set with Rattus norvegicus [9] and in the data set with Rattus norvegicus [10] was Active. Moreover, in the data set on Rattus norvegicus [13], the result was Active. Further, the infarct size in vivo at 20 mg/kg/day in the data set with Rattus norvegicus [2] is about 61%. Also, the inhibition result in the data set with Rattus norvegicus [5], in the data set on Rattus norvegicus [11] and in the data set on Rattus norvegicus [17] was “Active” in each case. The Activity result in data set [6] is “Non-Toxic”; in data set [12], “Non-Toxic”; with Rattus norvegicus [14] it was 80 mmHg; in data set [15], “Non-Toxic”. The outcome in the data set with Rattus norvegicus [8] was inactive. In addition, the Stability result in data set [16] was “Stable”.
